Experimental data from different studies.
Protocols differ between the studies behind these lines.
Read-out: cell growth or viability

For `O=C(O)c1ccccc1Nc1cccc(C(F)(F)F)c1`, the GI50 was over 30 µM (NCI-H23; SRB; 48 h).
For `CO[C@]12C[C@@H](COC(=O)c3cncc(Br)c3)CN(C)[C@@H]1Cc1cn(C)c3cccc2c13`, the IC50 was 82.6 µM (C6661; MTT; 48 h).
For `Cc1c(C(=O)O)ccc2c3n(nc12)[C@@H]1[C@H](C3)N(CC2CC2)[C@@]2(C(=O)Nc3cc(Cl)ccc32)[C@H]1c1cccc(Cl)c1F`, the GI50 was 0.005 µM (Rh18; resazurin).
The IC50 of `COc1cc2nc(N3CCN(C(=O)C4COc5ccccc5O4)CC3)nc(N)c2cc1OC` (stereo not drawn) is reported as 54.3 µM (C6661; MTT; 48 h).
`C=C(F)C(=O)N1CCN(c2nc(OC[C@@H]3CCCN3C)nc3c2CCN(c2cccc4cccc(Cl)c24)C3)C[C@@H]1CC#N` has an IC50 of 0.0113 µM (NCI-H23; ATP luminescence; 3D culture).
`Cc1noc2c1-c1ccccc1C(c1ccc(Cl)cc1)=N[C@H]2CC(N)=O` gave an IC50 of 0.52 µM (KG-1; ATP luminescence; 72 h).
The IC50 of `C=CC(=O)N1CCN(c2nc(=O)n(-c3c(C)ccnc3C(C)C)c3nc(-c4c(O)cccc4F)c(F)cc23)[C@@H](C)C1` is reported as over 10 µM (NCI-H1573; ATP luminescence).
For `C=CC(=O)c1cccnc1Nc1cccc(C(F)(F)F)c1`, the GI50 was 14.2 µM (NCI-H23; SRB; 48 h).
For `C=CC(=O)NC1CCN(c2ncc3ncnc(Nc4ccc(Oc5ccc6c(c5)ncn6C)c(C)c4)c3n2)CC1`, the EC50 was 0.079 µM (SW1573).
